From ChEMBL document CHEMBL1145071, “Oxindole-based compounds are selective inhibitors of Plasmodium falciparum cyclin dependent protein kinases” (J Med Chem, 2003)
pIC50: −log10 of the molar value.

Assays:
Protein kinase Pfmrk = molecular target: T1, Protein kinase Pfmrk (Plasmodium falciparum, UniProt P90584); assay: Inhibitory activity against Plasmodium falciparum cyclin dependent protein kinase, Pfmrk
T1 sequence (P90584 whole entry): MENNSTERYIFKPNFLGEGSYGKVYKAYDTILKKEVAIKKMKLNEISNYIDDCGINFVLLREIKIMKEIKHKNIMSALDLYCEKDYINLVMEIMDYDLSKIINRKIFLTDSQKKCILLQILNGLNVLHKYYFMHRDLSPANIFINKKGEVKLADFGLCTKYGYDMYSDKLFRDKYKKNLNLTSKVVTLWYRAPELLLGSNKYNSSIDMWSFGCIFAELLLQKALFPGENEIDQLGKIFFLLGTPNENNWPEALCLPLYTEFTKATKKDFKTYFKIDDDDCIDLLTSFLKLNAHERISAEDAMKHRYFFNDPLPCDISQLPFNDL

[1] = molecular target: Cyclin-dependent kinase 1/cyclin B (Homo sapiens, UniProt P06493); assay: Inhibition of human Cyclin-dependent kinase 1 cyclin B; format: protein-complex assay
Plasmodium falciparum [2] = assay: Inhibitory activity against Plasmodium falciparum D6; format: functional, organism-based
How it was run: (§1)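 Cultured D6 (chloroquine-sensitive) and W2 (chloroquine-resistant) clones in A+ red cells, 6% hematocrit, 10% human serum, 90% N2/5% O2/5% CO2. Cultures at 3% parasitemia with at least 70% rings placed in drug-precoated wells for 24 h. [3H]-hypoxanthine then added for a further 18 h; uptake counted after harvest. IC50 from four-parameter nonlinear regression.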

PFPK5(P.falciparum) = PFPK5(P.falciparum) (Plasmodium falciparum, UniProt P61075); assay: Inhibition of Plasmodium falciparum cyclin dependent protein kinase, PfPK5
Sequence of PFPK5(P.falciparum) (P61075 whole entry, looked up): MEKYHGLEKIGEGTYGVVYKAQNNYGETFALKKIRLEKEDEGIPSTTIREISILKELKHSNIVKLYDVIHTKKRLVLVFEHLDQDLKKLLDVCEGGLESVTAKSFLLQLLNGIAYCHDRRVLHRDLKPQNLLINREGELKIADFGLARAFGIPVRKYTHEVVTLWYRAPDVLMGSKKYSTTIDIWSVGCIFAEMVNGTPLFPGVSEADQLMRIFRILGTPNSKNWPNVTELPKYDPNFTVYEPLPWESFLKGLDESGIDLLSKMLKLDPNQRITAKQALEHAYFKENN

Plasmodium falciparum [3] = assay: Inhibitory activity against Plasmodium falciparum W2; format: functional, organism-based; how it was run: as §1

Row | SMILES | pIC50 (Protein kinase Pfmrk) | pIC50 [1] | pIC50 (Plasmodium falciparum [2]) | pIC50 (PFPK5(P.falciparum)) | pIC50 (Plasmodium falciparum [3])
1 | O=C1Nc2ccccc2/C1=C\c1ccc(O)cc1 | < 4.38 |  |  |  | 
2 | O=C1Nc2ccccc2/C1=C/C(=O)c1ccc(Br)cc1 | 5.46 | 4.92 | < 4.82 | 3.89 | < 4.82
3 | Cc1ccc(C(=O)/C=C2/C(=O)Nc3ccc(Br)cc32)cc1 | 5.54 | 4.54 | < 4.84 | 3.92 | < 4.84
4 | O=C1Nc2ccccc2/C1=C\C(=O)c1ccccc1 | 5.40 | < 4.80 | < 4.70 | 3.82 | < 4.70
5 | N#C/C(C(N)=O)=C1\C(=O)Nc2ccccc21 | 4.62 |  |  |  | 
6 | O=C1Nc2ccccc2/C1=C\c1ccc(Cl)cc1 | < 4.43 |  |  |  | 
7 | CC(=O)/C=C1/C(=O)Nc2ccccc21 | < 4.43 |  |  |  | 
8 | CC(C)(C)C(=O)/C=C1/C(=O)Nc2ccccc21 | < 4.36 |  |  |  | 
9 | O=C1Nc2ccc(Br)cc2/C1=C\C(=O)c1ccc(F)cc1 | 5.85 | 4.54 | < 4.84 | 3.72 | < 4.84
10 | C/N=C/c1c(O)[nH]c2ccccc12 | < 4.24 |  |  |  | 
11 | COc1cc2ncnc(Nc3cccc(O)c3)c2cc1OC | 3.77 |  |  |  | 
12 | COc1ccc2c(c1)/C(=C1/SC(=S)NC1=O)C(=O)N2 | 4.77 |  |  |  | 
13 | O=C1Nc2ccccc2/C1=C\c1ccc(C(F)(F)F)cc1 | 5.37 |  |  |  | 
14 | O=C1NC(=S)S/C1=C1\C(=O)Nc2ccc(F)cc21 | < 4.72 |  |  |  | 
15 | O=C1Nc2ccccc2/C1=C\C1CCCCN1 (configuration not stated) | < 4.68 |  |  |  | 
16 | CCOC(=O)/C(C#N)=C1/C(=O)Nc2ccccc21 | 4.38 |  |  |  | 
17 | O=C1Nc2ccccc2/C1=C\c1c(Cl)cccc1Cl | 4.77 |  |  |  | 
18 | O=C1Nc2ccc(Br)cc2/C1=C/C(=O)c1ccccc1 | 5.51 | 4.52 | < 4.82 | 3.92 | < 4.82
19 | CN[C@@H]1C[C@H]2O[C@@](C)([C@@H]1OC)n1c3ccccc3c3c4c(c5c6ccccc6n2c5c31)C(=O)NC4 (single isomer, unassigned) [STAUROSPORINE] | 5.40 |  | 6.72 |  | 6.82
20 | O=C1Cc2c([nH]c3ccc([N+](=O)[O-])cc23)-c2ccccc2N1 [ALSTERPAULLONE] | 4.29 |  | 5.37 |  | 5.37
21 | COC(=O)[C@@]1(Cc2ccc(O)c(CC=C(C)C)c2)OC(=O)C(O)=C1c1ccc(O)cc1 [BUTYROLACTONE I] | 4.03 |  | 4.93 |  | 4.93
22 | O=Nc1c(-c2c(O)[nH]c3ccccc23)[nH]c2ccccc12 [INDIRUBIN-3-MONOXIME] | 4.52 |  | 6.22 |  | 5.96
23 | O=C1Cc2c([nH]c3ccc(Br)cc23)-c2ccccc2N1 [KENPAULLONE] | 4.82 |  | 5.42 |  | 5.42
24 | Cn1cnc2c(NCc3ccccc3)nc(NCCO)nc21 [OLOMOUCINE] | < 3.00 |  | 5.57 |  | 5.10
25 | CC(C)[C@H](CO)Nc1nc(Nc2cccc(Cl)c2)c2ncn(C(C)C)c2n1 [PURVALANOLA] | 4.59 |  | 5.59 |  | 5.04
26 | CC[C@H](CO)Nc1nc(NCc2ccccc2)c2ncn(C(C)C)c2n1 [SELICICLIB] | < 3.00 |  | 4.48 |  | 4.55
